# Most compounds without a hit are left out; they make up all but 2.4% or so of the library.
# MC4R antagonist: blocks human MC4R cAMP signaling; P32245; MC4R-expressing cells, MTII-stimulated cAMP, LANCE TR-FRET; inhibition, % at 6.5 µM; 360,000 tested, 0.48% active;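 active = inhibition above its plate's cutoff, the mean of tested wells on that plate plus 3 SD, cut at about 29% in these data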;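 also: 0% = Melanotan II alone and 100% = Melanotan II plus saturating MCL0020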
#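 Assay system: U2OS cells stably expressing human melanocortin 4 receptor (MC4R) / Dosing: 6.5 µM / Timing: compound 30 min, challenge 1 h, detection 1 h / Measured by: Eu-cAMP/anti-cAMP TR-FRET, emission 671 nm / Replicates: singlicate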
# OPRM1-OPRD1 ag: agonists of human mu-delta opioid receptor heterodimerization; cells, OPRM1-OPRD1 heterodimerization, luminescence; 340,000 tested, 0.3% active; activation, % at 9.3 µM; AID 504326; in the data active = activation above about 18%;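 also: 0% = vehicle-treated cells and 100% = reference agonist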
# MOR-DOR inv ag: inverse agonists of human mu-delta opioid receptor heterodimerization; cell-based MOR-DOR heterodimer luminescence, inverse agonism; 340,000 tested, 0.21% active; AID 504357; inhibition, % at 9.3 µM; in the data active = inhibition above about 22%, passing the limit was not always enough;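 also: 0% = cells with DMSO and 100% = wells without cells with DMSO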
# HTR5A inv ag: HTR5A inverse agonism, opioid heterodimer counter-screen. P47898. HTR5A cell line, luminescence. inhibition, % at 9.3 µM. 340,000 tested, 0.083% active; in the data active = inhibition mostly above about 23%, no sharp cut-off; inactive = mostly below about 18%;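 also: 0% = cells with DMSO and 100% = no-cell wells with DMSO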
# Target sequence (P47898 whole entry, looked up): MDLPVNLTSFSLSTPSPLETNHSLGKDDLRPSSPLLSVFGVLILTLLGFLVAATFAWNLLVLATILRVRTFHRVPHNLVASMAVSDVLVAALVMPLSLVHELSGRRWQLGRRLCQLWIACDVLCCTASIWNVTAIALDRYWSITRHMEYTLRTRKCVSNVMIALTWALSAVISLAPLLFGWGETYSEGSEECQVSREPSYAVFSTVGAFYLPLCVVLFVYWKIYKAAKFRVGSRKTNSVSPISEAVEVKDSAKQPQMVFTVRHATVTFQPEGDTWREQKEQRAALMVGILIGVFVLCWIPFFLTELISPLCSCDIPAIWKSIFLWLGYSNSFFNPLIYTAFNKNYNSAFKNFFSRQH
# MC4R barr agon: agonists of human melanocortin 4 receptor (MC4R) beta-arrestin. P32245. U2OS MC4R beta-arrestin complementation, luminescence; percent of melanotan II response, DMSO zero. activation, % at 8.9 µM. 360,000 tested, 0.98% active. AID 540308;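 active = activation above a per-plate cutoff, the mean activation of sample wells on that plate plus 3 SD, cut at about 8% in these data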
# HTR5A ag: HTR5A agonism, opioid heterodimer counter-screen. HTR5A agonist assay, luminescence, cell-based. activation, % at 9.3 µM. 340,000 tested, 0.61% active. AID 504692; in the data active = activation mostly above about 9.5%, no sharp cut-off; inactive = mostly below about 7.6%;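 also: 0% = cells with vehicle only and 100% = reference agonist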
# MC4R barr conf: human MC4R beta-arrestin agonism confirmation | shares compounds with MC4R barr agon | U2OS MC4R beta-arrestin recruitment, luminescence; scaled DMSO 0%, Melanotan II 100% | activation, % at 8.9 µM | 2,400 tested, 31% active | AID 602192;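 active = mean activation across replicates above the hit cutoff set in the earlier primary screen, cut at about 8% in these data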
# MOR DOR agonist: activates mu-delta opioid heterodimer, MC4R agonist counter-screen; shares compounds with MC4R barr agon; U2OS PathHunter beta-arrestin, beta-gal luminescence; percent of deltorphin B response, DMSO zero; activation, % at 9.2 µM; 2,400 tested, 5.8% active;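 active = mean activation across replicates exceeds the hit threshold derived in the earlier primary screen, cut at about 18% in these data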;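 also: 100% = deltorphin B at 0.9 µM final and 0% = DMSO alone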
# Starred values were filed as active, the others as inactive; nt = no result shown.
SMILES,MC4R antagonist,OPRM1-OPRD1 ag,MOR-DOR inv ag,HTR5A inv ag,MC4R barr agon,HTR5A ag,MC4R barr conf,MOR DOR agonist
O=c1[nH]c(SCc2ccc(F)cc2Cl)nc2ccccc12,-7.2,1.7,-8.0,0.4,10.0*,2.2,2.1,6.1
Cc1ccc(NC(=O)c2nc[nH]c2C(=O)Nc2ccccc2F)cc1,-0.2,nt,nt,nt,16.2*,nt,-1.0,2.0
COc1ccc2oc(C(=O)OCC(=O)Nc3ccccc3)c(C)c2c1,-3.1,1.1,-5.8,-7.0,-2.1,-1.4,nt,nt
O=C(Nc1cc(Cl)ccc1Cl)c1ccc(-c2ccccc2)cc1,-6.8,0.5,-2.8,-20.8,9.8*,-1.1,5.3,8.5
Cc1cc([N+](=O)[O-])ccc1NCc1ccco1,-6.8,-2.5,12.5,-29.1,-4.8,7.2,nt,nt
O=c1oc2ccccc2cc1-c1cn2ccccc2n1,-1.9,5.0,-28.7,-5.0,11.1*,1.9,1.3,5.0
CCc1ccc(C(O)c2ncc(-c3cccc(C(F)(F)F)c3)[nH]2)cc1 (stereo unspecified),7.7,nt,nt,nt,12.8*,nt,10.5*,9.1
CCOc1ccc(C(=O)Nc2ccc(N3CCN(C(=O)c4ccco4)CC3)cc2)cc1Br,1.5,0.3,-1.1,-18.3,14.4*,3.9,2.8,4.2
CCc1ccc(NC(=S)NC(=O)c2c(-c3ccccc3Cl)noc2C)cc1,24.4,1.1,-5.6,7.5,-1.3,-2.9,nt,nt
COc1ccc(OC)c(NC(=O)c2ccc3c(c2)C(=O)N(CC2CCCO2)C3=O)c1 (stereo unspecified),-1.5,-0.3,2.0,-4.2,-2.5,-1.6,nt,nt
FC(F)(F)c1cc(-c2cccs2)nc2cc(-c3cccs3)nn12,0.6,nt,nt,nt,25.0*,nt,2.4,4.0
CCOC(=O)C1(CCOc2ccccc2)CCN(Cc2ccc(O)cc2)CC1,8.0,0.5,-2.4,27.3,-0.9,-8.0,nt,nt
COc1ccc(CCn2c(C)cc(C(=O)CSc3nnnn3-c3ccccc3)c2C)cc1OC,-0.3,0.1,-0.3,-39.1,17.1*,13.2,7.6,4.4
COc1cc2c(cc1NC(=O)Nc1cccc(C)c1)oc1ccccc12,6.0,0.6,-3.2,-20.9,10.9*,5.9,1.9,1.9
O=[N+]([O-])c1ccc(N/N=C/c2ccccc2)c(F)c1,22.2,12.3,-55.2,31.3,12.3*,-0.5,0.9,6.8
CCC(=O)NC(Nc1sc2c(c1C(=O)OC)CCCC2)(C(F)(F)F)C(F)(F)F,8.9,3.9,-23.1,-14.0,14.6*,5.3,-1.4,5.1
Clc1ccc(-c2csc(N/N=C\c3cccnc3)n2)cc1,17.2,8.1,-42.1,-2.4,11.3*,0.7,-0.3,5.4
COc1ccc(CC(=O)OCC(=O)N2N=C(c3ccccc3)CC2c2ccc(OC)cc2)cc1 (stereo unspecified),6.6,1.7,-9.0,13.2,-1.5,-3.8,nt,nt
COc1ccc(OC)c(N(CCN2C(=O)c3ccccc3C2=O)C(=O)C2CCC(=O)C2C)c1 (stereo unspecified),4.8,nt,nt,nt,-1.6,nt,nt,nt
O=C(Nc1cnn(Cc2ccc(Cl)cc2Cl)c1)c1cc(-c2cccs2)on1,-0.9,6.4,-34.5,-60.4,20.7*,-0.9,2.2,4.2
O=C(CNC(=O)C1CCCCC1)OCC(=O)c1ccc(F)cc1,12.5,-1.4,7.3,0.2,-0.5,-0.1,nt,nt
O=C(NCc1ccccc1Cl)NCc1ccccc1Cl,7.9,-0.1,0.6,-8.6,3.3,-0.8,nt,nt
CCOC(=O)c1ccc(-n2nc(C)cc2C)cc1,-0.2,-2.6,12.8,1.2,1.6,-0.5,nt,nt
CCCOc1ccc(C(=O)N/N=C/c2c[nH]c3ccc(Br)cc23)cc1,-8.8,0.2,-1.0,-15.2,1.9,4.1,nt,nt
C=CCn1c(SCC(=O)OCC)nc2cc(C(=O)NCc3ccco3)ccc2c1=O,-5.4,-1.3,6.6,3.5,-1.0,1.3,nt,nt
